Data as given in ChEMBL document CHEMBL1255376, “Comparative surveillance study of telavancin activity against recently collected gram-positive clinical isolates from across the United States” (2008).

Tests used:
Type in all cases: functional
[1] = test system: Staphylococcus capitis; assay: Antibacterial activity against methicillin-susceptible coagulase-negative Staphylococcus capitis clinical isolate by broth microdilution method
Outline: (§1)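 MICs by CLSI broth microdilution in frozen trays pre-loaded with serial dilutions of each agent. Quality-control strains run in parallel: E. faecalis ATCC 29212 and ATCC 51299, S. aureus ATCC 29213, S. pneumoniae ATCC 49619. Comparator susceptibility categories follow CLSI breakpoints. Methicillin resistance in staphylococci assigned from the oxacillin MIC.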

[2] = test system: Staphylococcus warneri; assay: Antibacterial activity against methicillin-resistant coagulase-negative Staphylococcus warneri clinical isolate by broth microdilution method; outline: as §1
[3] = test system: Streptococcus equinus; assay: Antibacterial activity against Streptococcus bovis clinical isolate by broth microdilution method
Outline: (§2)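 MIC by CLSI broth microdilution in frozen microtiter trays holding serial dilutions of each agent, prepared from standard laboratory powders. E. faecalis ATCC 29212 and ATCC 51299, S. aureus ATCC 29213 and S. pneumoniae ATCC 49619 run in parallel as quality-control strains. Comparator susceptibility interpreted with CLSI breakpoints.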

[4] = test system: Staphylococcus xylosus; assay: Antibacterial activity against methicillin-resistant coagulase-negative Staphylococcus xylosus clinical isolate by broth microdilution method; outline: as §1
[5] = test system: Streptococcus pyogenes; assay: Antibacterial activity against Streptococcus pyogenes clinical isolate by broth microdilution method; outline: as §2
[6] = test system: Staphylococcus epidermidis; assay: Antibacterial activity against methicillin-resistant coagulase-negative Staphylococcus epidermidis clinical isolate by broth microdilution method; outline: as §1
[7] = test system: Staphylococcus saprophyticus; assay: Antibacterial activity against methicillin-susceptible coagulase-negative Staphylococcus saprophyticus clinical isolate by broth microdilution method; outline: as §1
[8] = test system: Staphylococcus cohnii; assay: Antibacterial activity against methicillin-resistant coagulase-negative Staphylococcus cohnii clinical isolate by broth microdilution method; outline: as §1
[9] = test system: Staphylococcus capitis; assay: Antibacterial activity against methicillin-resistant coagulase-negative Staphylococcus capitis clinical isolate by broth microdilution method; outline: as §1
[10] = test system: Streptococcus pneumoniae; assay: Antibacterial activity against penicillin resistant Streptococcus pneumoniae clinical isolate by broth microdilution method; outline: as §1
[11] = test system: Streptococcus oralis; assay: Antibacterial activity against Streptococcus oralis clinical isolate by broth microdilution method; outline: as §2
[12] = test system: Staphylococcus; assay: Antibacterial activity against methicillin-susceptible coagulase-negative unspeciated Staphylococcus clinical isolate by broth microdilution method; outline: as §1
[13] = test system: Staphylococcus simulans; assay: Antibacterial activity against methicillin-susceptible coagulase-negative Staphylococcus simulans clinical isolate by broth microdilution method; outline: as §1
[14] = test system: Mammaliicoccus sciuri; assay: Antibacterial activity against methicillin-resistant coagulase-negative Staphylococcus sciuri clinical isolate by broth microdilution method; outline: as §1
[15] = test system: Streptococcus pneumoniae; assay: Antibacterial activity against penicillin susceptible Streptococcus pneumoniae clinical isolate by broth microdilution method; outline: as §1
[16] = test system: Streptococcus intermedius; assay: Antibacterial activity against Streptococcus intermedius clinical isolate by broth microdilution method; outline: as §2
[17] = test system: Streptococcus agalactiae; assay: Antibacterial activity against Streptococcus agalactiae clinical isolate by broth microdilution method; outline: as §2
[18] = test system: Streptococcus mitis; assay: Antibacterial activity against Streptococcus mitis clinical isolate by broth microdilution method; outline: as §2
[19] = test system: Staphylococcus aureus; assay: Antibacterial activity against vancomycin-intermediate methicillin-resistant Staphylococcus aureus NRS17 by broth microdilution method
Outline: (§3)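 VISA and VRSA strains from the NARSA repository were tested separately from the surveillance isolates. MICs by CLSI broth microdilution in frozen trays with serial dilutions. Quality-control strains run in parallel. Susceptibility categories follow CLSI breakpoints, and methicillin resistance was assigned from the oxacillin MIC.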

[20] = test system: Staphylococcus epidermidis; assay: Antibacterial activity against methicillin-susceptible coagulase-negative Staphylococcus epidermidis clinical isolate by broth microdilution method; outline: as §1
[21] = test system: Staphylococcus hominis; assay: Antibacterial activity against methicillin-resistant coagulase-negative Staphylococcus hominis clinical isolate by broth microdilution method; outline: as §1
[22] = test system: Staphylococcus; assay: Antibacterial activity against methicillin-resistant coagulase-negative unspeciated Staphylococcus clinical isolate by broth microdilution method; outline: as §1
[23] = test system: Staphylococcus saprophyticus; assay: Antibacterial activity against methicillin-resistant coagulase-negative Staphylococcus saprophyticus clinical isolate by broth microdilution method; outline: as §1
[24] = test system: Staphylococcus aureus; assay: Antibacterial activity against vancomycin-, methicillin-resistant Staphylococcus aureus VRS1 by broth microdilution method; outline: as §3
[25] = Antibacterial activity against Streptococcus sp. Group C clinical isolate by broth microdilution method; outline: as §2
[26] = test system: Staphylococcus aureus; assay: Antibacterial activity against vancomycin-, methicillin-resistant Staphylococcus aureus VRS2 by broth microdilution method; outline: as §3
[27] = test system: Streptococcus sp.; assay: Antibacterial activity against Streptococcus sp. clinical isolate by broth microdilution method
Outline: (§4)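 MIC by CLSI broth microdilution in frozen microtiter trays holding serial dilutions of each agent, prepared from standard laboratory powders. Comparator susceptibility interpreted with CLSI breakpoints.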

[28] = test system: Streptococcus constellatus; assay: Antibacterial activity against Streptococcus constellatus clinical isolate by broth microdilution method; outline: as §2
[29] = test system: Staphylococcus haemolyticus; assay: Antibacterial activity against methicillin-resistant coagulase-negative Staphylococcus haemolyticus clinical isolate by broth microdilution method; outline: as §1
[30] = test system: Enterococcus faecium; assay: Antibacterial activity against vancomycin-susceptible Enterococcus faecium clinical isolate by broth microdilution method; outline: as §2
[31] = test system: Streptococcus sp.; assay: Antibacterial activity against Streptococcus sp. Group F clinical isolate by broth microdilution method; outline: as §4
[32] = test system: Staphylococcus simulans; assay: Antibacterial activity against methicillin-resistant coagulase-negative Staphylococcus simulans clinical isolate by broth microdilution method; outline: as §1
[33] = test system: Staphylococcus aureus; assay: Antibacterial activity against methicillin-susceptible Staphylococcus aureus clinical isolate by broth microdilution method; outline: as §1
[34] = test system: Staphylococcus haemolyticus; assay: Antibacterial activity against methicillin-susceptible coagulase-negative Staphylococcus haemolyticus clinical isolate by broth microdilution method; outline: as §1
[35] = test system: Enterococcus faecium; assay: Antibacterial activity against vancomycin- and teichoplanin-nonsusceptible Enterococcus faecium clinical isolate by broth microdilution method; outline: as §1
[36] = test system: Enterococcus faecalis; assay: Antibacterial activity against vancomycin- and teichoplanin-nonsusceptible Enterococcus faecalis clinical isolate by broth microdilution method; outline: as §1
[37] = test system: Staphylococcus xylosus; assay: Antibacterial activity against methicillin-susceptible coagulase-negative Staphylococcus xylosus clinical isolate by broth microdilution method; outline: as §1
[38] = test system: Streptococcus sanguinis; assay: Antibacterial activity against Streptococcus sanguinis clinical isolate by broth microdilution method; outline: as §2

CCCCCCCCCCNCCN[C@@]1(C)C[C@H](O[C@H]2[C@H](Oc3c4cc5cc3Oc3ccc(cc3Cl)[C@@H](O)[C@@H](NC(=O)[C@@H](CC(C)C)NC)C(=O)N[C@@H](CC(N)=O)C(=O)N[C@H]5C(=O)N[C@H]3C(=O)N[C@H](C(=O)N[C@H](C(=O)O)c5cc(O)c(CNCP(=O)(O)O)c(O)c5-c5cc3ccc5O)[C@H](O)c3ccc(c(Cl)c3)O4)O[C@H](CO)[C@@H](O)[C@@H]2O)O[C@@H](C)[C@H]1O [TELAVANCIN]
4 µg/mL: MIC [24] | MIC50 [35]
1 µg/mL: MIC [19] | MIC [26]
8 µg/mL: MIC90 [35] | MIC50 [36]
0.03 µg/mL: MIC50 [3] | MIC50 [5] | MIC50 [11] | MIC90 [15] | MIC50 [16] | MIC50 [18] | MIC [25] | MIC50 [25] | MIC50 [27] | MIC50 [28] | MIC [31] | MIC50 [31] | MIC50 [38]
0.5 µg/mL: MIC90 [1] | MIC90 [2] | MIC90 [4] | MIC90 [6] | MIC90 [7] | MIC90 [8] | MIC90 [9] | MIC90 [12] | MIC90 [13] | MIC90 [14] | MIC90 [20] | MIC90 [21] | MIC90 [22] | MIC90 [23] | MIC90 [29] | MIC90 [32] | MIC90 [33] | MIC90 [34] | MIC90 [37]
0.25 µg/mL: MIC50 [1] | MIC50 [2] | MIC50 [4] | MIC50 [6] | MIC50 [7] | MIC50 [8] | MIC50 [9] | MIC50 [12] | MIC50 [13] | MIC50 [14] | MIC50 [20] | MIC50 [21] | MIC50 [22] | MIC50 [23] | MIC50 [29] | MIC90 [30] | MIC50 [32] | MIC50 [33] | MIC50 [34] | MIC50 [37]
0.12 µg/mL: MIC90 [3] | MIC90 [11] | MIC90 [16] | MIC90 [18] | MIC90 [27] | MIC90 [28] | MIC50 [30] | MIC90 [38]
0.015 µg/mL: MIC50 [10] | MIC90 [10] | MIC50 [15]
0.06 µg/mL: MIC90 [5] | MIC50 [17] | MIC90 [17] | MIC90 [25] | MIC90 [31]
16 µg/mL: MIC90 [36]

CN[C@H](CC(C)C)C(=O)N[C@H]1C(=O)N[C@@H](CC(N)=O)C(=O)N[C@H]2C(=O)N[C@H]3C(=O)N[C@H](C(=O)N[C@H](C(=O)O)c4cc(O)cc(O)c4-c4cc3ccc4O)[C@H](O)c3ccc(c(Cl)c3)Oc3cc2cc(c3O[C@@H]2O[C@H](CO)[C@@H](O)[C@H](O)[C@H]2O[C@H]2C[C@](C)(N)[C@H](O)[C@H](C)O2)Oc2ccc(cc2Cl)[C@H]1O [VANCOMYCIN]
> 512 µg/mL: MIC90 [36]
> 32 µg/mL: MIC [24]
2 µg/mL: MIC90 [1] | MIC50 [2] | MIC90 [2] | MIC50 [4] | MIC90 [4] | MIC50 [6] | MIC90 [6] | MIC90 [7] | MIC50 [8] | MIC90 [8] | MIC50 [9] | MIC90 [9] | MIC90 [12] | MIC90 [13] | MIC50 [14] | MIC90 [14] | MIC90 [20] | MIC50 [21] | MIC90 [21] | MIC50 [22] | MIC90 [22] | MIC50 [23] | MIC90 [23] | MIC50 [29] | MIC90 [29] | MIC50 [32] | MIC90 [32] | MIC90 [34] | MIC90 [37]
8 µg/mL: MIC [19]
32 µg/mL: MIC [26]
0.25 µg/mL: MIC [5] | MIC50 [5] | MIC [10] | MIC50 [10] | MIC50 [15] | MIC [25] | MIC50 [25] | MIC [31] | MIC50 [31]
≤ 0.5 µg/mL: MIC [30] | MIC50 [30]
1 µg/mL: MIC50 [1] | MIC50 [7] | MIC50 [12] | MIC50 [13] | MIC50 [20] | MIC90 [30] | MIC50 [33] | MIC90 [33] | MIC50 [34] | MIC50 [37]
512 µg/mL: MIC50 [35] | MIC90 [35] | MIC50 [36]
0.5 µg/mL: MIC50 [3] | MIC90 [3] | MIC90 [5] | MIC90 [10] | MIC50 [11] | MIC90 [11] | MIC90 [15] | MIC50 [16] | MIC90 [16] | MIC50 [17] | MIC90 [17] | MIC50 [18] | MIC90 [18] | MIC90 [25] | MIC50 [27] | MIC90 [27] | MIC50 [28] | MIC90 [28] | MIC90 [31] | MIC50 [38] | MIC90 [38]
